RAD54 branch: inhibitors of human RAD54 branch migration, primary screen, biochemical, fluorescence, single point | DNA repair and recombination protein RAD54-like (Homo sapiens), Q92698 | inhibition, % at 10.4 µM | RAD54 Holliday junction branch migration, FAM/BHQ fluorescence | 0.14% of 360,000 active;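 active means mean normalized replicate activity at least 40 and at least half of replicates scoring 40 or more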;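 further: inhibitors cause a drop in the FAM fluorescence signal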
PvdQ inh: P. aeruginosa PvdQ acylase inhibitors, primary screen, biochemical, fluorescence, plate reader and imaging, single point; PvdQ acylase [Pseudomonas aeruginosa LESB58]; AID 488965, 2010; 0.063% of 340,000 active; purified PvdQ acylase; inhibition, % at 10 µM; in the data active means inhibition above about 30%, passing the limit was not always enough
FID counter: compounds displacing fluorescent DNA intercalator, primary screen, artefact control for HCV NS3 helicase inhibitor project, biochemical, FID fluorescence | inhibition, % at 7.9 µM | 0.17% of 290,000 active | DNA fluorescent intercalator displacement; in the data active means inhibition above about 37%;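 further: higher means more ethidium bromide displaced from hairpin DNA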
IMP-1 inh-1: IMP-1 metallo-beta-lactamase inhibitors, primary screen, biochemical, epi-absorbance readout, Pseudomonas aeruginosa enzyme. purified IMP-1, nitrocefin hydrolysis, epi-absorbance fluorescence. 0.45% of 290,000 active. metallo-beta-lactamase IMP-1 (Pseudomonas aeruginosa). inhibition, % at 5.6 µM;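 active means inhibition above the mean plus 3 SD of all compounds in the same screening run, cut at about 4.5% in these data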
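System – purified recombinant IMP-1 beta-lactamase · Input – IMP-1 dispensed at 0.2 nM · Timing – 15 min preincubation plus 25 min reaction at 25 °C · Signal – Epi-absorbance fluorescence, 480 nm excitation, 530 nm emission · Measure – percent IMP-1 inhibition derived from blank-referenced optical density · Controls – Enzyme-plus-DMSO low control, enzyme-free DMSO high control · Replication – singlicate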
VIM-2 inh: VIM-2 metallo-beta-lactamase inhibitors, primary screen, biochemical, epi-absorbance readout, Pseudomonas aeruginosa enzyme | purified VIM-2, nitrocefin hydrolysis, epi-absorbance fluorescence | inhibition, % at 5.6 µM | 0.89% of 290,000 active | AID 1527, 2009;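 active means inhibition above the mean of all tested compounds plus 3 SD, cutoff set per screening run, cut at about 7.5% in these data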;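 further: red hydrolysis product quenches plate fluorescence so inhibitors raise well fluorescence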
IMP-1 inh-2: IMP-1 metallo-beta-lactamase inhibitors, confirmation, selectivity assay for selective VIM-2 inhibitor project, biochemical, epi-absorbance readout, triplicate; shares compounds with VIM-2 inh; purified IMP-1, nitrocefin hydrolysis, epi-absorbance fluorescence; inhibition, % at 5.6 µM; 1,300 tested, under 10 active; AID 1856, 2009; call rule not given here
VIM-2 FRET ctr: VIM-2 inhibitors in FRET format, confirmation, artefact control for selective VIM-2 inhibitor project, biochemical, epi-absorbance artifact exclusion; purified VIM-2, CCF2 FRET substrate hydrolysis; 23% of 1,300 active; inhibition, % at 5.6 µM; shares compounds with VIM-2 inh; AID 1857, 2009;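 active means inhibition above the mean of all tested compounds plus 3 SD, cut at about 19% in these data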
TEM-1 counter: TEM-1 serine beta-lactamase inhibitors, counter-screen for VIM-2 inhibitor project, biochemical, epi-absorbance, HTS | shares compounds with VIM-2 inh | Purified TEM-1, nitrocefin hydrolysis, epi-absorbance fluorescence | inhibition, % at 5.6 µM | 3% of 1,300 active | AID 1866, 2009;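 active means inhibition above that campaign's mean inhibition plus 3 SD, cut at about 0.46% in these data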
Target sequence (P62593 whole entry, looked up): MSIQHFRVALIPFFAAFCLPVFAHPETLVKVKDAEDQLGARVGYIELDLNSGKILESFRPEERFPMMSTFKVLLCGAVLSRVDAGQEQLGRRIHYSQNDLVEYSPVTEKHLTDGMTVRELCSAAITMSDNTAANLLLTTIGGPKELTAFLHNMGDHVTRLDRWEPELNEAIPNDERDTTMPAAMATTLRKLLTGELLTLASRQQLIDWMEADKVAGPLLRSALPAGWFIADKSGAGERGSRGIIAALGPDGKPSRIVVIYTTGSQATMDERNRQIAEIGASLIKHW
VIM-2 confirm 2: VIM-2 metallo-beta-lactamase inhibitors, confirmation, biochemical, epi-absorbance, hits shared with IMP-1 screen; shares compounds with VIM-2 inh; purified VIM-2, nitrocefin hydrolysis; inhibition, % at 5.6 µM; 96% of 1,300 active;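 active means inhibition of the VIM-2 beta-lactamase enzyme above about 11% from the earlier first-round screen, limit read from the data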
A number is an active result; n = inactive; x = no result shown. This is a sample that favours compounds with a hit; in the whole collection about 1% have one here.

SMILES	RAD54 branch	PvdQ inh	FID counter	IMP-1 inh-1	VIM-2 inh	IMP-1 inh-2	VIM-2 FRET ctr	TEM-1 counter	VIM-2 confirm 2
CCn1nnnc1SCC(=O)Nc1nc2ccccc2s1	x	n	n	n	n	x	x	x	x
Cc1cc(C)n(-c2nc(NCc3cccnc3)c3c4c(sc3n2)COC(C)(C)C4)n1	n	n	n	n	48	n	n	n	64
Cc1ccccc1-c1cnc2c(c1)C(=O)N([C@@H](C)CO)C[C@@H](C)[C@@H](CN(C)Cc1cccnc1)O2	n	x	x	x	x	x	x	x	x
CCC1CCCCN1CCCNC(=O)c1cc2c(=O)oc3ccc(C)cc3c2s1 (stereo not given)	n	n	n	n	12	n	n	n	17
Cc1nn2c(N3CCN(C)CC3)c3c(nc2c1-c1ccccc1)CCCC3	n	x	n	n	26	n	n	n	55
CCN1CCN(CCNC(=O)CCCn2nc(C)c3c(C)n(-c4ccc(C)cc4)nc3c2=O)CC1	n	n	n	n	n	x	x	x	x
CO[C@@H](C(=O)N(C)C[C@H]1OCc2ccccc2-c2ccccc2C(=O)N([C@@H](C)CO)C[C@@H]1C)c1ccccc1	n	x	x	x	x	x	x	x	x
CC(C)[C@H](NC(=O)N1CC(=O)Nc2ccccc21)C(=O)N[C@H](Cc1c[nH]c2ccccc12)C(=O)O	n	n	n	n	13	n	22	n	12
CCN1CCN(Cc2c(O)ccc3c2O/C(=C\c2ccccc2)C3=O)CC1	x	n	n	n	30.0	n	n	n	43.9
Cc1coc2c(C)c3oc(=O)c(CCC(=O)NCCCn4ccnc4)c(C)c3cc12	n	n	n	n	31	n	n	n	36
O=C(O)c1cccc(NC(=S)N/N=C/c2ccccc2OCc2ccc(Br)cc2)c1	x	n	n	n	73	n	67	n	35
COc1ccccc1S(=O)(=O)N[C@@H]1CC[C@H](CCNC(=O)C2CCOCC2)O[C@H]1CO	n	x	x	x	x	x	x	x	x
CN1CCN(C(=O)CSc2nc3c(c(=O)n(C)c(=O)n3C)n2C)CC1	n	n	n	n	76	n	n	n	79
Cc1coc2c(C)c3oc(=O)c(CCC(=O)N(C)CC(=O)O)c(C)c3cc12	n	n	n	n	n	x	x	x	x
O=C(O)c1ccccc1Nc1ccc([N+](=O)[O-])cc1C(=O)O	n	n	n	n	n	x	x	x	x
COc1ccccc1S(=O)(=O)Nc1ccc2c(c1)OC[C@@H](C)NC[C@H](C)[C@@H](OC)CN(C)C2=O	n	x	x	x	x	x	x	x	x
C=C(C)CNC(=S)N/N=C(\C)c1ccc(-n2ccnc2)cc1	n	n	n	n	79	n	n	n	88
C[C@H](CO)N1C[C@H](C)[C@@H](CN(C)C)Oc2cc(C#Cc3cccnc3)ccc2S1(=O)=O	n	x	x	x	x	x	x	x	x
CN1C(=O)C2(OCC(C)([N+](=O)[O-])CO2)c2ccccc21 (stereo not given)	n	n	n	n	n	x	x	x	x
CCCc1cc(-n2ccnc2)n2c(nc3ccccc32)c1C#N	n	n	n	n	n	x	x	x	x
O=c1cc(-c2ccc(O)cc2)oc2c1ccc1ccccc12	x	n	x	x	x	x	x	x	x
Fc1ccc(-c2ccc(/C=N\n3cnnc3)o2)cc1Cl	x	n	n	n	45	n	n	n	57
Cc1ccc(S(=O)(=O)N[C@@H]2CC[C@@H](CC(=O)N3CCN(c4ccccc4)CC3)O[C@@H]2CO)cc1	n	x	x	x	x	x	x	x	x
COC(=O)c1ccccc1NC(=S)NC(=O)COc1ccccc1Cl	n	n	n	n	n	x	x	x	x
C[C@H](CO)N1C[C@H](C)[C@H](CN(C)C(=O)NC2CCCCC2)Oc2c(NC(=O)C3CCCCC3)cccc2C1=O	n	x	x	x	x	x	x	x	x
SMILES	RAD54 branch	PvdQ inh	FID counter	IMP-1 inh-1	VIM-2 inh	IMP-1 inh-2	VIM-2 FRET ctr	TEM-1 counter	VIM-2 confirm 2
CCN1CCN(CCNC(=O)CCc2c(C)c3c(C)nn(-c4ccccc4)c3n(C)c2=O)CC1	n	n	n	n	19	n	n	n	30
c1cncc(CNc2ncnc3sc4c(c23)CCCC4)c1	x	n	n	n	n	x	x	x	x
O=C(c1ccco1)N1N=C(c2ccc(Cl)cc2)CC1c1ccco1 (stereo not given)	n	n	n	n	35	n	69	n	44
Cc1cc2oc(=O)c(CC(=O)NCCCO)c(C)c2c2occ(C(C)(C)C)c12	n	n	n	n	n	x	x	x	x
O=C1C(=O)N(Cc2cccnc2)C(c2ccccn2)/C1=C(/O)c1ccccc1 (stereo not given)	n	n	n	n	44	n	62	n	50
O=c1cc(-c2ccncc2)oc2c1ccc1ccccc12	n	n	n	n	17	n	n	n	23
Cc1ccc(-c2nc3ccccc3n3c(C)nnc23)cc1	x	x	n	n	n	x	x	x	x
O=S(=O)(c1ccc(OCC(O)CNCc2ccco2)c(Cl)c1)N1CCOCC1 (stereo not given)	n	n	n	n	n	x	x	x	x
CC(C)COC(=O)c1cc(-c2ccc(/C=N/n3cnnc3)o2)ccc1Cl	n	n	n	n	n	x	x	x	x
CC(Oc1cc2oc(=O)c3c(c2cc1Cl)CCC3)C(=O)NCCN1CCOCC1 (stereo not given)	n	n	n	n	13.4	n	n	n	23.4
c1cncc(Nc2nc(-c3cccnc3)cs2)c1	x	n	n	n	12	n	n	n	41
COc1ccc(C2=Nn3c(nnc3-c3ccncc3)SC2)cc1	n	n	n	n	21	n	n	n	42
O=[N+]([O-])c1cc(-c2ccc(/C=N/n3cnnc3)o2)ccc1Cl	n	n	n	n	44	n	n	n	58
COc1ccc(CN(C)C[C@H]2Oc3c(NS(=O)(=O)c4cn(C)cn4)cccc3C(=O)N([C@H](C)CO)C[C@H]2C)cc1	n	x	x	x	x	x	x	x	x
CC(C)NC(=O)N(C)C[C@@H]1Oc2ccc(NC(=O)Nc3ccc4c(c3)OCO4)cc2CC(=O)N([C@@H](C)CO)C[C@H]1C	n	x	x	x	x	x	x	x	x

High-throughput results deposited in PubChem by several laboratories.
